Reference: ChEMBL document CHEMBL1926614, “Substituted thiazoles V. synthesis and antitumor activity of novel thiazolo[2,3-b]quinazoline and pyrido[4,3-d]thiazolo[3,2-a]pyrimidine analogues” (2012)

How the values were obtained:
Format in all cases: functional
[1] = Cytotoxicity against human CNS cancer cells after 48 hrs by coulter counting; settings: Cancer cell lines
Summary of the method: (§1)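 NCI 60-cell-line panel covering nine tumour subpanels, tested over a 5-log dose range. Compounds were dissolved in DMSO and diluted in phosphate-buffered saline to a final DMSO below 1%. Wells held 6 × 10⁴ cells/ml and were run in duplicate. Controls contained PBS and DMSO at matching dilutions. Incubation was at 37 °C in humidified 5% CO₂. GI₅₀, TGI and LC₅₀ were reported.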

[2] = Cytotoxicity against human melanoma cells after 48 hrs by coulter counting; settings: Melanoma cell; summary of the method: as §1
[3] = Cytotoxicity against human renal cancer cells after 48 hrs by coulter counting; settings: Cancer cell lines; summary of the method: as §1
[4] = Cytotoxicity against human ovarian cancer cells after 48 hrs by coulter counting; settings: Cancer cell lines; summary of the method: as §1
[5] = Cytotoxicity against human prostate cancer cells after 48 hrs by coulter counting; settings: Cancer cell lines; summary of the method: as §1
[6] = Cytotoxicity against human breast cancer cells after 48 hrs by coulter counting; settings: Cancer cell lines; summary of the method: as §1
[7] = system: NSCLC; experiment: Cytotoxicity against human NSCLC cells after 48 hrs by coulter counting; summary of the method: as §1
[8] = Cytotoxicity against human leukemia cells after 48 hrs by coulter counting; settings: Leukemia cell; summary of the method: as §1
[9] = Cytotoxicity against human colon cancer cells after 48 hrs by coulter counting; settings: Cancer cell lines; summary of the method: as §1
[10] = read-out: LC50 (the source's name)

Structure (SMILES): O=c1[nH]cc(F)c(=O)[nH]1 [FLUOROURACIL]
- TGI [1]: > 100 µM
- GI50 [2]: 70.6 µM
- TGI [2]: > 100 µM
- CC50 [2, 10]: > 100 µM
- GI50 [3]: 45.6 µM
- TGI [3]: > 100 µM
- GI50 [4]: 61.4 µM
- TGI [4]: > 100 µM
- CC50 [4, 10]: > 100 µM
- GI50 [5]: 22.7 µM
- TGI [5]: > 100 µM
- GI50 [6]: 76.4 µM
- TGI [6]: > 100 µM
- CC50 [6, 10]: > 100 µM
- GI50 [7]: > 100 µM
- TGI [7]: > 100 µM
- CC50 [7, 10]: > 100 µM
- TGI [8]: > 100 µM
- CC50 [8, 10]: > 100 µM
- GI50 [9]: 8.4 µM
- TGI [9]: > 100 µM
